According to ChEMBL document CHEMBL2203094, “Ramariolides A-D, antimycobacterial butenolides isolated from the mushroom Ramaria cystidiophora” (J Nat Prod, 2012):
≈ marks a conversion by molar mass, not a printed value. Calls of active or inactive are those of the source. No cut-off for these calls is given here.

Legend:
[1] = tested on: Mycolicibacterium smegmatis; experiment: Antimicrobial activity against Mycobacterium smegmatis str. MC2 155 by broth dilution method; format: functional
Summary of the method: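 M. smegmatis mc2155 grown and assayed at 37 °C in NE13 medium. Broth dilution with twofold serial dilutions, top concentration 128 μg/mL, run in triplicate. Resazurin read-out; MIC is the lowest concentration preventing the blue-to-pink change. For MBC, each well was subcultured into fresh medium before resazurin was added, then read the same way.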

Escherichia coli = experiment: Antimicrobial activity against Escherichia coli O157:H7; format: functional, organism-based
Micrococcus luteus = experiment: Antimicrobial activity against Micrococcus luteus JVC1154 at 50 ug after 16 to 18 hrs by disk diffusion method; format: functional; conditions: read-out: DIZ
Summary of the method: (§1)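 Disk diffusion: strains grown at 37 °C in NE13 medium. Agar plates swabbed from 10^6 cells/mL suspensions; 6 mm paper disks loaded with 50 μg compound; growth-inhibition zones measured after 16−18 h.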

[2] = tested on: Mycobacterium tuberculosis; experiment: Antimicrobial activity against Mycobacterium tuberculosis H37Rv by MTT assay; format: functional, organism-based
Summary of the method: (§2)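 Strains were grown in Middlebrook 7H9 with 0.2% glycerol and 10% ADC; tyloxapol was omitted in assays. Inoculum of 10^5 cells/mL was exposed to 2-fold serial dilutions at 37 °C in 5% CO2 for 7 d. MTT (2.5 mg/mL) was then added for 24 h, followed by 10% Na lauryl sulfate, and OD570 read after 24 h. IC50 came from a four-parameter log2 dose-response fit, in triplicate.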

[3] = tested on: Mycobacterium tuberculosis; experiment: Antimicrobial activity against Mycobacterium tuberculosis str. Erdman by MTT assay; format: functional; summary of the method: as §2
Acinetobacter baumannii = experiment: Antimicrobial activity against Acinetobacter baumannii ATCC 19606; format: functional, organism-based; conditions: ATCC 19606 = CIP 70.34 = JCM 6841
Summary of the method: (§3)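 Disk diffusion spectrum test: agar plates swabbed from 10^6 cells/mL suspensions of each strain; 6 mm paper disks carrying 50 μg compound; inhibition zone sizes read after 16−18 h.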

Staphylococcus aureus = experiment: Antimicrobial activity against Staphylococcus aureus RN4220 at 50 ug after 16 to 18 hrs by disk diffusion method; format: functional; conditions: read-out: DIZ; summary of the method: as §1
[4] = tested on: Mycobacterium tuberculosis; experiment: Antimicrobial activity against Mycobacterium tuberculosis CDC1551 by MTT assay; format: functional; summary of the method: as §2
Salmonella typhimurium = experiment: Antimicrobial activity against Salmonella typhimurium ATCC 14028; format: functional, organism-based; conditions: Salmonella enterica subsp. enterica serovar Typhimurium; summary of the method: as §3
Pseudomonas aeruginosa = experiment: Antimicrobial activity against Pseudomonas aeruginosa PAO1; format: functional, organism-based; summary of the method: as §3

| SMILES | MIC [1] | Activity (Escherichia coli) | zone of inhibition at 50 µg/disc (Micrococcus luteus) | IC50 [2] | MIC [2] | IC50 [3] | MIC [3] | Activity (Acinetobacter baumannii) | zone of inhibition at 50 µg/disc (Staphylococcus aureus) | IC50 [4] | MIC [4] | Activity (Salmonella typhimurium) | Activity (Pseudomonas aeruginosa) |
| --- | --- | --- | --- | --- | --- | --- | --- | --- | --- | --- | --- | --- | --- |
| NNC(=O)c1ccncc1 [ISONIAZID] | 8 µg/mL (≈ 58.3 µM) | – | – | – | – | – | – | – | – | – | – | – | – |
| CCCCCCCCCC[C@H](O)[C@@H]1O[C@]12C=CC(=O)O2 [RAMARIOLIDE A] | 8 µg/mL (≈ 28.3 µM) | inactive | 18 mm | 53 µg/mL (≈ 188 µM) | 64 µg/mL (≈ 227 µM) | 53 µg/mL (≈ 188 µM) | 64 µg/mL (≈ 227 µM) | inactive | 15 mm | 53 µg/mL (≈ 188 µM) | 64 µg/mL (≈ 227 µM) | inactive | inactive |
| CN[C@@H]1[C@H](O)[C@H](NC)[C@H]2O[C@@]3(O)C(=O)C[C@@H](C)O[C@H]3O[C@@H]2[C@H]1O [SPECTINOMYCIN] | 32 µg/mL (≈ 96.3 µM) | – | – | – | – | – | – | – | – | – | – | – | – |
